Source: PubChem (several laboratories)
This is a sample that favours compounds with a hit; in the whole collection about 0.89% have one here.
T cell HTS = modulates CD8 T cell binding to vesicles; AID 2052; 2C CD8+ T cell-vesicle binding, flow cytometry; active compounds read low; 330,000 compounds, 0.068% hits; response (vesicle binding), % at 7 µM;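 active means response, share of CD8 T cells binding vesicles, and their 90th percentile fluorescence all below set limits, cut at about 80% in these data, passing the limit was not always enough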;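 further: values below 100% mean blocked vesicle binding to the CD8+ T cells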
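material = purified 2C TCR transgenic mouse naive CD8+ T cells | controls = Unloaded micro-vesicles (low), QL9 vesicles with 0.7% DMSO (high) | detection = cytometric PE anti-B7-1 and Alexa647 anti-CD8 signals after 1% paraformaldehyde fixation | incubation = binding step 1.5 h, 37 °C, antibody labelling 20 min, ice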
NTR1 ag = activates human neurotensin receptor 1; P30989; NTR1-U2OS beta-arrestin-GFP spot imaging, agonist mode; activation, % at 20 µM; 330,000 compounds, 0.17% hits; AID 493036;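 active means activation at or above 40% of the spot to cytoplasm intensity ratio, with at least 20 cells analyzed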
Arrestin-AP2 inh = inhibitors of human beta-arrestin and AP2 interaction; 340,000 compounds, 0.31% hits; FITC-arrestin peptide / GST-AP2 beads, flow cytometry; AP2 beta2 appendage carries R879A mutation; inhibition, % at 10 µM;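 active means inhibition above a set limit, near 3 SD of compounds lacking own fluorescence, cut at about 54% in these data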
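System: GST-AP2 R879A glutathione beads; medium: PBS, Tween 20 0.05%, BSA 0.1%; reagent: fluorescein-tagged arrestin peptide at 50 nM final; schedule: pre-incubation 12 min, peptide binding 1 h, room temperature; detection: flow cytometry, FL1 (488/535 nm); read-out: inhibition as reduced fluorescein signal on beads, percent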
XiGFP reactiv = reactivates the inactive X chromosome in mouse fibroblasts; 360,000 compounds, 0.055% hits; AID 743238; XiGFP mouse fibroblasts, % GFP-positive cells imaging, 3 d; cells co-treated with 5-aza-dC sensitizer; scaled so ellipticine positive control = 100%; activation, % at 7.58 µM;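 active means mean normalized replicate activation at least 10% and every replicate at or above 10%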
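material = 68-5-11 XiGFP fibroblast line | medium = DMEM plus 5-aza-dC sensitizer | schedule = 3 days compound exposure | benchmarks = positive control ellipticine, 6 µM final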
V-ATPase pHluor = yeast V-ATPase proton transport regulation by pHLuorin | S. cerevisiae, pHLuorin cytosolic pH fluorescence | response, % at 10 µM | 350,000 compounds, 0.37% hits; in the data active means response mostly above about 7.3%, no sharp cut-off; inactive means mostly below about 5.4%; further: actives read high
beta cell repl = inducers of beta-cell replication in MIN6 cells; MIN6 cells proliferation, ATPlite luminescence, 48 h; cells starved in 0.2% serum; 100% = growth in 10% serum; proliferation, % at 10 µM; 330,000 compounds, 0.29% hits; AID 2380;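 active means compounds whose signal lies at least 3.5 SD above the mean of all wells on their plate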
Arr-AP2 CP1 = inhibitors of human beta-arrestin and AP2 interaction; GST-AP2 beads, FITC arrestin peptide binding, flow cytometry; GST-fused beta2-adaptin appendage, R879A mutant; 1,300 compounds, 2% hits; AID 504908; shares compounds with Arrestin-AP2 inh; inhibition, % at 10 µM;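 active means inhibition above a set limit, roughly 3 SD of non-fluorescent compound noise, cut at about 38% in these data; inactive means inhibition at or below that limit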;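 further: loss of bead fluorescence from 50 nM FITC arrestin peptide bound to appendage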
GST-FITC bead = disrupts GST binding to glutathione beads, arrestin-AP2 artifact; 1,300 compounds, 2% hits; AID 588338; GST-fluorescein binding to GSH beads, fluorescence, counter-screen; inhibition, % at 10 µM; shares compounds with Arrestin-AP2 inh;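 active means inhibition above 50%, about 3 SD of the inhibition seen with non-fluorescent compounds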;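 further: fluorescein maleimide labelled GST captured on 4 micron glutathione beads; higher means more loss of bead fluorescence from quenching or blocked binding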
Hits are given with their value; . = inactive; / = no result given.

SMILES | T cell HTS | NTR1 ag | Arrestin-AP2 inh | XiGFP reactiv | V-ATPase pHluor | beta cell repl | Arr-AP2 CP1 | GST-FITC bead
O=C(OCC(=O)N1CCCc2ccccc21)c1cccc(C(F)(F)F)c1 | . | . | . | . | . | . | / | /
N#C[C@@H]1[C@H](c2ccc(C3=CCCCC3)cc2)[C@H](CO)N1C(=O)NC1CCCC1 | / | / | / | . | / | / | / | /
O=C(c1ccccc1CCc1ccccc1)N1CCN(c2ccccn2)CC1 | . | . | 84 | / | . | . | . | .
Cc1noc(C)c1CSc1ncnc2sc(C)c(C)c12 | . | . | 105 | / | . | . | . | .
CCOc1ccc(S(=O)(=O)Nc2ccn(C)n2)cc1 | . | . | 77 | . | . | . | . | .
C[C@H]1CN([C@@H](C)CO)S(=O)(=O)c2ccc(-c3cccc(C#N)c3)cc2O[C@@H]1CN(C)C(=O)C1CC1 | / | / | / | . | / | / | / | /
O=C(NC1=C(Nc2ccc(Cl)cc2)C(=O)c2ccccc2C1=O)c1ccccc1 | . | . | . | . | . | . | / | /
COc1ccc(NC(=O)CCN(c2ccc(OC)cc2)S(=O)(=O)c2ccc(C)c(C)c2)cc1 | / | / | 65 | . | . | / | . | .
C[C@@H]1CN([C@H](C)CO)S(=O)(=O)c2ccc(C#Cc3ccccc3F)cc2O[C@H]1CN(C)CC1CCOCC1 | / | / | / | . | / | / | / | /
O=C(Nc1cccc(S(=O)(=O)N2CCCCC2)c1)c1cc(=O)[nH]c2ccccc12 | . | . | . | . | . | . | . | .
CC[n+]1c(/C=C/Nc2ccccc2)oc2ccc(OC)cc21 | . | . | 58 | . | . | . | . | .
COc1ccc(-c2n[nH]c(=S)n2Cc2ccccc2)cc1 | . | . | 55.7 | . | . | . | . | .
C[C@@H]1CN([C@H](C)CO)C(=O)c2cc(NC(=O)c3ccncc3)ccc2O[C@@H](C)CCCCO[C@H]1CN(C)C(=O)Nc1ccc(F)cc1 | / | / | / | . | / | / | / | /
C[C@H](CO)N1C[C@H](C)[C@H](CN(C)S(=O)(=O)c2ccc(F)cc2)Oc2c(NC(=O)NC3CCCCC3)cccc2C1=O | / | / | / | . | / | / | / | /
CCCCNS(=O)(=O)c1ccc(NC(=O)Cc2ccccc2[N+](=O)[O-])cc1 | . | . | 56 | . | . | . | . | .
CCSc1nnc(NC(=O)C2CSC3(C)CCC(=O)N23)s1 (centres undefined) | . | . | 60 | . | . | . | . | .
COc1ccc(-c2ccc3c(c2)[C@@H]2[C@@H](CCN2C(=O)c2ccc4c(c2)OCO4)[C@H](CO)N3C)cc1 | / | / | / | . | / | / | / | /
COCC(=O)Nc1ccc2c(c1)OC[C@@H](C)N(Cc1ccccc1F)C[C@H](C)[C@@H](OC)CN(C)C2=O | / | / | / | . | / | / | / | /
CC1=C(C(=O)Nc2ccccn2)C(c2ccc3c(c2)OCO3)C2=C(CC(C)(C)CC2=O)N1 (centres undefined) | . | . | . | . | . | . | / | /
C/C(=C1/SC(N2CCCC2)=NC1=O)c1ccc(Br)cc1 | . | . | 79 | / | . | . | . | .
COc1ccc(NS(=O)(=O)c2cccc(C(=O)NCC3(N(C)C)CCCCC3)c2)cc1 | . | . | 55.4 | . | . | . | . | .
Cc1ccc(NC(=O)Cn2nc(C)cc2C)cc1 | . | . | . | / | . | . | / | /
COC(=O)c1nc2ccc(N3CCOCC3)cc2c(C)c1C(=O)OC | . | . | 57.3 | . | . | . | . | .
C[C@H](CO)N1C[C@H](C)[C@@H](CN(C)C(=O)CCCN(C)C)OCCCC[C@H](C)Oc2ccc(NC(=O)Nc3ccc(C(F)(F)F)cc3)cc2C1=O | / | / | / | . | / | / | / | /
CCOC(=O)C1=C(COC(=O)COc2ccc(C#N)cc2)NC(=O)NC1C (centres undefined) | . | . | . | . | . | . | . | .
SMILES | T cell HTS | NTR1 ag | Arrestin-AP2 inh | XiGFP reactiv | V-ATPase pHluor | beta cell repl | Arr-AP2 CP1 | GST-FITC bead
C[C@@H]1CN([C@@H](C)CO)C(=O)Cc2cc(NC(=O)Nc3ccc(F)cc3)ccc2O[C@@H]1CN(C)C(=O)Nc1cccc2ccccc12 | / | / | / | . | / | / | / | /
Cc1ccc(N/C=C2/Sc3ccccc3NC2=O)cc1 | . | . | 83 | . | . | . | . | .
CCC(=O)N1c2ccccc2NC2=C(C(=O)CC(c3ccco3)C2)C1c1ccco1 (centres undefined) | . | . | . | / | . | . | / | /
COCCNC(=O)C[C@H]1C[C@@H]2c3cc(NC(=O)C4CCC4)ccc3O[C@@H]2[C@H](CO)O1 | / | / | / | . | / | / | / | /
CCOc1ccc(S(=O)(=O)NC2CCCCCC2)cc1 | . | . | 57 | . | . | . | . | .
CCOc1cc(/C=C2\SC(N)=NC2=O)ccc1O | . | . | 61 | . | . | . | . | .
O=C(O)c1cc2nc(-c3ccccc3)cc(C(F)(F)F)n2n1 | . | . | . | / | . | . | / | /
COC(=O)c1ccc(NC(=O)CN2C(=O)C3C4C=CC(C4)C3C2=O)cc1 (centres undefined) | . | . | 59 | / | . | . | . | .
COc1ccc(S(=O)(=O)N(C)C[C@@H]2Oc3ccc(NS(=O)(=O)c4cccs4)cc3C(=O)N([C@H](C)CO)C[C@H]2C)cc1 | / | / | / | . | / | / | / | /
C[C@H](CO)N1C[C@H](C)[C@@H](CN(C)C(=O)c2ccccn2)Oc2ncc(C3=CCCCC3)cc2C1=O | / | / | / | . | / | / | / | /
COc1ccc(/C=C2\SC(=S)N(CCCC(=O)Nc3cc(C)on3)C2=O)cc1OC | . | . | 76 | . | . | . | . | .
CCOc1ccc(NC(=O)Nc2cnccn2)cc1 | . | . | . | . | . | . | . | .
CN(C)C1(CNC(=O)c2cccc(S(=O)(=O)NCc3ccccc3)c2)CCCCC1 | . | . | . | . | . | . | / | /
C[C@@H]1CN([C@@H](C)CO)C(=O)Cc2cc(NC(=O)Nc3ccc(C(F)(F)F)cc3)ccc2O[C@@H]1CN(C)S(=O)(=O)c1cccs1 | / | / | / | . | / | / | / | /
C/C(=N\NC(=O)c1ccc(CSc2nncn2C)cc1)c1ccc2ccccc2c1 | . | . | 55 | . | / | . | . | .
O=C(Nc1cc(Cl)ccc1-n1cncn1)c1ccccc1OC(F)F | / | . | 68 | . | . | . | . | .
CCN(CC(=O)Nc1ccc(NC(C)=O)cc1)C(=O)CCN1C(=O)c2cccc([N+](=O)[O-])c2C1=O | . | . | 63.9 | . | . | . | . | .
CC(O)c1nc2ccccc2n1Cc1ccccc1 (centres undefined) | . | . | 54.3 | . | . | . | . | .
O=C1CC(c2ccco2)CC(O)=C1C=NCCN1CCN(C(=S)Nc2ccccc2)CC1 (centres undefined) | . | . | 56 | . | . | . | . | .
O=C(CSc1ccc(-c2ccccc2)nn1)NC1CCCCC1 | . | . | 63 | . | . | . | . | .
C=CCNc1nc(Nc2ccccc2F)nc(OCC)n1 | . | . | . | . | . | . | / | /
COC(=O)c1c(NC(=O)CN2C(=O)NC3(CCc4ccccc4C3)C2=O)sc2c1CCCCC2 (centres undefined) | . | . | 106 | . | . | . | . | .
CCn1c(=O)n(CC(=O)Nc2ccc(F)cc2)c(=O)c2ccccc21 | . | . | . | . | . | . | . | .
